From ChEMBL document CHEMBL1138179, “Discovery of a novel nonphosphorylated pentapeptide motif displaying high affinity for Grb2-SH2 domain by the utilization of 3'-substituted tyrosine derivatives” (J Med Chem, 2006)
Numbered stars: 1 amine (or outer) side, 2 acyl side, 3 side chain; on linkers, the order of the positions; unused ones are H or OH. Bridge positions count the residues as written; N and C are the ends. Square brackets hold non-standard residues; d marks the D form. Peptide text beside a SMILES is read from it. Tyr(3-NO2) = N[C@@H](Cc1ccc(O)c([N+](=O)[O-])c1)C(=O)O; X1 = O=C(O)c1cc(C[C@H](N[*:1])C(=O)[*:2])ccc1O; Tyr(3-OMe) = COc1cc(C[C@H](N)C(=O)O)ccc1O; Tyr(3-NH2) = Nc1cc(C[C@H](N)C(=O)O)ccc1O; Dopa = N[C@@H](Cc1ccc(O)c(O)c1)C(=O)O; Gla = N[C@@H](CC(C(=O)O)C(=O)O)C(=O)O; Aad = N[C@@H](CCCC(=O)O)C(=O)O; Ac6c = NC1(C(=O)O)CCCCC1; Ava = NCCCCC(=O)O; βAla = NCCC(=O)O

How the values were obtained:
[1] = target: Growth factor receptor-bound protein 2 (Homo sapiens, UniProt P62993); assay: Inhibition of recombinant GRB2-SH2 domain
Summary of the method: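 Competitive SPR (BIAcore 3000): inhibitor premixed with recombinant Grb2-SH2 protein; binding at equilibrium measured to immobilized biotinylated SHC pTyr317 phosphopeptide (biotinyl-DDPS-pY-VNVQ). IC50 = concentration giving half-maximal competition; mean of at least two independent experiments.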

MDA-MB-453 = assay: cells; conditions: Homo sapiens

IC50 [1] [µM]	IC50 (MDA-MB-453) [µM]	Compound
11.2	–	CC(C)C[C@@H]1NC(=O)[C@H](CC(C(=O)O)C(=O)O)NC(=O)C[S+]([O-])C[C@H](C(N)=O)NC(=O)CCNC(=O)[C@H](CC(N)=O)NC(=O)C2(CCCCC2)NC(=O)[C@H](Cc2ccc(O)c(N)c2)NC1=O (stereo partly drawn)
0.058	0.019	CC(C)C[C@@H]1NC(=O)[C@H](CC(C(=O)O)C(=O)O)NC(=O)C[S+]([O-])C[C@@H](C(N)=O)NC(=O)CCCCNC(=O)[C@H](CC(N)=O)NC(=O)C2(CCCCC2)NC(=O)[C@H](Cc2ccc(O)c(N)c2)NC1=O (stereo partly drawn)
14	–	CC(C)C[C@@H]1NC(=O)[C@H](CCCC(=O)O)NC(=O)C[S+]([O-])C[C@H](C(N)=O)NC(=O)CCCCNC(=O)[C@H](CC(N)=O)NC(=O)C2(CCCCC2)NC(=O)[C@H](Cc2ccc(O)c(N)c2)NC1=O (stereo partly drawn)
200	–	CC(C)C[C@@H]1NC(=O)[C@H](CC(C(=O)O)C(=O)O)NC(=O)C[S+]([O-])C[C@H](C(N)=O)NC(=O)[C@H](CC(N)=O)NC(=O)C2(CCCCC2)NC(=O)[C@H](Cc2ccc(O)c(N)c2)NC1=O (stereo partly drawn)
1.55	–	CC(C)C[C@@H]1NC(=O)[C@H](CC(C(=O)O)C(=O)O)NC(=O)C[S+]([O-])C[C@H](C(N)=O)NC(=O)CCCCNC(=O)[C@H](CC(N)=O)NC(=O)C2(CCCCC2)NC(=O)[C@H](Cc2ccc(O)c(N)c2)NC1=O (stereo partly drawn)
1000	–	CC(C)C[C@@H]1NC(=O)[C@H](CCCC(=O)O)NC(=O)C[S+]([O-])C[C@H](C(N)=O)NC(=O)CCCCNC(=O)[C@H](CC(N)=O)NC(=O)C2(CCCCC2)NC(=O)[C@H](Cc2ccc(O)cc2)NC1=O (stereo partly drawn)
77	–	CC(C)C[C@@H]1NC(=O)[C@H](CCCC(=O)O)NC(=O)C[S+]([O-])C[C@@H](C(N)=O)NC(=O)CCCCNC(=O)[C@H](CC(N)=O)NC(=O)C2(CCCCC2)NC(=O)[C@H](Cc2ccc(O)cc2)NC1=O (stereo partly drawn)
212	–	CC(C)C[C@@H]1NC(=O)[C@H](CCCC(=O)O)NC(=O)C[S+]([O-])C[C@H](C(N)=O)NC(=O)CCCCNC(=O)[C@H](CC(N)=O)NC(=O)C2(CCCCC2)NC(=O)[C@H](Cc2ccc(O)c(C(=O)O)c2)NC1=O (stereo partly drawn)
97	–	COc1cc(C[C@@H]2NC(=O)[C@H](CC(C)C)NC(=O)[C@H](CCCC(=O)O)NC(=O)C[S+]([O-])C[C@@H](C(N)=O)NC(=O)CCCCNC(=O)[C@H](CC(N)=O)NC(=O)C3(CCCCC3)NC2=O)ccc1O (stereo partly drawn)
9.7	–	CC(C)C[C@@H]1NC(=O)[C@H](CC(C(=O)O)C(=O)O)NC(=O)C[S+]([O-])C[C@@H](C(N)=O)NC(=O)[C@H](CC(N)=O)NC(=O)C2(CCCCC2)NC(=O)[C@H](Cc2ccc(O)c(N)c2)NC1=O (stereo partly drawn)
16	–	CC(C)C[C@@H]1NC(=O)[C@H](CCCC(=O)O)NC(=O)C[S+]([O-])C[C@@H](C(N)=O)NC(=O)CCCCNC(=O)[C@H](CC(N)=O)NC(=O)C2(CCCCC2)NC(=O)[C@H](Cc2ccc(O)c(C(=O)O)c2)NC1=O (stereo partly drawn)
0.36	–	CC(C)C[C@@H]1NC(=O)[C@H](CC(C(=O)O)C(=O)O)NC(=O)C[S+]([O-])C[C@@H](C(N)=O)NC(=O)CCNC(=O)[C@H](CC(N)=O)NC(=O)C2(CCCCC2)NC(=O)[C@H](Cc2ccc(O)c(N)c2)NC1=O (stereo partly drawn)
550	–	CC(C)C[C@@H]1NC(=O)[C@H](CCCC(=O)O)NC(=O)C[S+]([O-])C[C@H](C(N)=O)NC(=O)CCCCNC(=O)[C@H](CC(N)=O)NC(=O)C2(CCCCC2)NC(=O)[C@H](Cc2ccc(O)c(O)c2)NC1=O (stereo partly drawn)
87	–	CC(C)C[C@@H]1NC(=O)[C@H](CCCC(=O)O)NC(=O)C[S+]([O-])C[C@@H](C(N)=O)NC(=O)CCCCNC(=O)[C@H](CC(N)=O)NC(=O)C2(CCCCC2)NC(=O)[C@H](Cc2ccc(O)c(O)c2)NC1=O (stereo partly drawn)
25	–	CC(C)C[C@@H]1NC(=O)[C@H](CCCC(=O)O)NC(=O)C[S+]([O-])C[C@@H](C(N)=O)NC(=O)CCCCNC(=O)[C@H](CC(N)=O)NC(=O)C2(CCCCC2)NC(=O)[C@H](Cc2ccc(O)c([N+](=O)[O-])c2)NC1=O (stereo partly drawn)
3.9	–	CC(C)C[C@@H]1NC(=O)[C@H](CCCC(=O)O)NC(=O)C[S+]([O-])C[C@@H](C(N)=O)NC(=O)CCCCNC(=O)[C@H](CC(N)=O)NC(=O)C2(CCCCC2)NC(=O)[C@H](Cc2ccc(O)c(N)c2)NC1=O (stereo partly drawn)
265	–	CC(C)C[C@@H]1NC(=O)[C@H](CCCC(=O)O)NC(=O)C[S+]([O-])C[C@H](C(N)=O)NC(=O)CCCCNC(=O)[C@H](CC(N)=O)NC(=O)C2(CCCCC2)NC(=O)[C@H](Cc2ccc(O)c([N+](=O)[O-])c2)NC1=O (stereo partly drawn)
> 1000	–	COc1cc(C[C@@H]2NC(=O)[C@H](CC(C)C)NC(=O)[C@H](CCCC(=O)O)NC(=O)C[S+]([O-])C[C@H](C(N)=O)NC(=O)CCCCNC(=O)[C@H](CC(N)=O)NC(=O)C3(CCCCC3)NC2=O)ccc1O (stereo partly drawn)
93	–	CC(C)C[C@@H]1NC(=O)[C@H](CCCC(=O)O)NC(=O)CSC[C@@H](C(N)=O)NC(=O)CCCCNC(=O)[C@H](CC(N)=O)NC(=O)C2(CCCCC2)NC(=O)[C@H](Cc2ccc(O)cc2)NC1=O ({CH2CO}-[Aad]LY[Ac6c]N[Ava]C-NH2; thioether N-7)
135	–	CC(C)C[C@@H]1NC(=O)[C@H](CCCC(=O)O)NC(=O)CSC[C@@H](C(N)=O)NC(=O)CCCCNC(=O)[C@H](CC(N)=O)NC(=O)C2(CCCCC2)NC(=O)[C@H](Cc2ccc(O)c(O)c2)NC1=O ({CH2CO}-[Aad]L[Dopa][Ac6c]N[Ava]C-NH2; thioether N-7)
8.9	–	CC(C)C[C@@H]1NC(=O)[C@H](CCCC(=O)O)NC(=O)CSC[C@@H](C(N)=O)NC(=O)CCCCNC(=O)[C@H](CC(N)=O)NC(=O)C2(CCCCC2)NC(=O)[C@H](Cc2ccc(O)c(N)c2)NC1=O ({CH2CO}-[Aad]L[Tyr(3-NH2)][Ac6c]N[Ava]C-NH2; thioether N-7)
182	–	CC(C)C[C@@H]1NC(=O)[C@H](CCCC(=O)O)NC(=O)CSC[C@@H](C(N)=O)NC(=O)CCCCNC(=O)[C@H](CC(N)=O)NC(=O)C2(CCCCC2)NC(=O)[C@H](Cc2ccc(O)c([N+](=O)[O-])c2)NC1=O ({CH2CO}-[Aad]L[Tyr(3-NO2)][Ac6c]N[Ava]C-NH2; thioether N-7)
245	–	COc1cc(C[C@@H]2NC(=O)[C@H](CC(C)C)NC(=O)[C@H](CCCC(=O)O)NC(=O)CSC[C@@H](C(N)=O)NC(=O)CCCCNC(=O)[C@H](CC(N)=O)NC(=O)C3(CCCCC3)NC2=O)ccc1O ({CH2CO}-[Aad]L[Tyr(3-OMe)][Ac6c]N[Ava]C-NH2; thioether N-7)
88	–	CC(C)C[C@@H]1NC(=O)[C@H](CCCC(=O)O)NC(=O)CSC[C@@H](C(N)=O)NC(=O)CCCCNC(=O)[C@H](CC(N)=O)NC(=O)C2(CCCCC2)NC(=O)[C@H](Cc2ccc(O)c(C(=O)O)c2)NC1=O ({CH2CO}-[Aad]L[X1][Ac6c]N[Ava]C-NH2; thioether N-7)
22.5	–	CC(C)C[C@@H]1NC(=O)[C@H](CC(C(=O)O)C(=O)O)NC(=O)CSC[C@@H](C(N)=O)NC(=O)[C@H](CC(N)=O)NC(=O)C2(CCCCC2)NC(=O)[C@H](Cc2ccc(O)c(N)c2)NC1=O ({CH2CO}-[Gla]L[Tyr(3-NH2)][Ac6c]NC-NH2; thioether N-6)
0.19	–	CC(C)C[C@@H]1NC(=O)[C@H](CC(C(=O)O)C(=O)O)NC(=O)CSC[C@@H](C(N)=O)NC(=O)CCCCNC(=O)[C@H](CC(N)=O)NC(=O)C2(CCCCC2)NC(=O)[C@H](Cc2ccc(O)c(N)c2)NC1=O ({CH2CO}-[Gla]L[Tyr(3-NH2)][Ac6c]N[Ava]C-NH2; thioether N-7)
1.02	–	CC(C)C[C@@H]1NC(=O)[C@H](CC(C(=O)O)C(=O)O)NC(=O)CSC[C@@H](C(N)=O)NC(=O)CCNC(=O)[C@H](CC(N)=O)NC(=O)C2(CCCCC2)NC(=O)[C@H](Cc2ccc(O)c(N)c2)NC1=O ({CH2CO}-[Gla]L[Tyr(3-NH2)][Ac6c]N[βAla]C-NH2; thioether N-7)
